Laboratory results from ChEMBL document CHEMBL1122708, “Preparation and antibacterial activities of new 1,2,3-diazaborine derivatives and analogues” (1984).
Values after ≈ are worked out from the molar mass of the structure shown.

Tests used:
Neisseria gonorrhoeae [1] = assay: Minimum inhibitory concentration of compound against Neisseria gonorrhoeae W2; assay type: functional
Procedure, shortened: (§1)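 Agar dilution on Kellogg agar, 10⁶ colony forming units, incubated 20 h at 36 °C in 5% CO₂; MIC is the lowest concentration giving no visible growth.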

Proteus mirabilis = assay: Minimum inhibitory concentration against Proteus mirabilis delta 89; assay type: functional
Klebsiella pneumoniae = assay: Minimum inhibitory concentration of compound against Klebsiella pneumoniae delta 217; assay type: functional
Neisseria gonorrhoeae [2] = assay: Minimum inhibitory concentration of compound against Neisseria gonorrhoeae AS 7720; assay type: functional; procedure, shortened: as §1
Escherichia coli [3] = assay: Minimum inhibitory concentration of compound against Escherichia coli delta 120; assay type: functional
Escherichia coli [4] = assay: Antibacterial activity againist Escherichia coli 120 infected NMRI mice after peroral administration; assay type: functional; settings: po
Procedure, shortened: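 ED50 in NMRI mice infected intraperitoneally with E. coli 120; compound given orally immediately and 5 h after infection.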

Klebsiella aerogenes = assay: Minimum inhibitory concentration of compound against Enterobacter aerogenes delta 220; assay type: functional
Salmonella typhimurium = assay: Minimum inhibitory concentration of compound against Salmonella Typhimurium delta 119; assay type: functional, Salmonella enterica subsp. enterica serovar Typhimurium; settings: Salmonella enterica

SMILES | MIC (Neisseria gonorrhoeae [1]) [µg/mL] | MIC (Proteus mirabilis) [µg/mL] | MIC (Klebsiella pneumoniae) [µg/mL] | MIC (Neisseria gonorrhoeae [2]) [µg/mL] | MIC (Escherichia coli [3]) [µg/mL] | ED50 (Escherichia coli [4]) [mg/kg] | MIC (Klebsiella aerogenes) [µg/mL] | MIC (Salmonella typhimurium) [µg/mL]
Cc1ccc(S(=O)(=O)N2N=Cc3ccccc3B2O)cc1 | 8 (≈ 26.7 µM) | 12.5 (≈ 41.6 µM) | 3.12 (≈ 10.4 µM) | 2 (≈ 6.66 µM) | 25 (≈ 83.3 µM) | ~25 | > 50 | 6.25 (≈ 20.8 µM)
Cc1ccc(S(=O)(=O)N2N=Cc3c(Cl)cc(N(C)C)cc3B2O)cc1 | – | – | – | – | > 50 | > 300 | – | > 50
CS(=O)(=O)N1N=Cc2ccccc2B1O | – | – | – | – | > 50 | – | – | > 50
Cc1cc(C)c(S(=O)(=O)N2N=Cc3c(F)cccc3B2O)c(C)c1 | – | 10 (≈ 28.9 µM) | 50 (≈ 144 µM) | – | > 50 | > 100 | > 50 | > 50
Cc1ccc(S(=O)(=O)N2N=Cc3ccc(O)cc3B2O)cc1 | – | – | – | – | > 50 | ~300 | – | > 50
O=S(=O)(c1cc(Cl)c(Cl)cc1Cl)N1N=Cc2cc(Br)ccc2B1O | 8 (≈ 17.1 µM) | 6.25 (≈ 13.3 µM) | 50 (≈ 107 µM) | 1 (≈ 2.14 µM) | > 50 | > 300 | > 50 | > 50
Cc1ccc(S(=O)(=O)N2N=Cc3ccc(F)cc3B2O)cc1 | – | – | – | – | > 50 | ~250 | – | > 50
CCS(=O)(=O)N1N=Cc2sc(Br)cc2B1O | 2 (≈ 6.19 µM) | 6.25 (≈ 19.3 µM) | 3.12 (≈ 9.66 µM) | 2 (≈ 6.19 µM) | 12.5 (≈ 38.7 µM) | – | 12.5 (≈ 38.7 µM) | 3.12 (≈ 9.66 µM)
Cc1ccc(S(=O)(=O)N2N=Cc3cc(C)ccc3B2O)cc1 | 8 (≈ 25.5 µM) | 3.12 (≈ 9.93 µM) | 1.56 (≈ 4.97 µM) | 1 (≈ 3.18 µM) | 12.5 (≈ 39.8 µM) | ~15 | 50 (≈ 159 µM) | 3.12 (≈ 9.93 µM)
Cc1cc2c(s1)C=NN(S(=O)(=O)c1ccccc1Cl)B2O | 0.5 (≈ 1.47 µM) | 1.56 (≈ 4.58 µM) | 1.56 (≈ 4.58 µM) | 0.5 (≈ 1.47 µM) | 12.5 (≈ 36.7 µM) | 49 | 12.5 (≈ 36.7 µM) | 1.56 (≈ 4.58 µM)
O=[N+]([O-])c1ccc(S(=O)(=O)N2N=Cc3c(F)cccc3B2O)cc1 | – | – | – | – | > 50 | ~100 | – | 50 (≈ 143 µM)
Cc1ccc2c(c1)C=NN(S(=O)(=O)N(C)C)B2O | 8 (≈ 29.9 µM) | 6.25 (≈ 23.4 µM) | 6.25 (≈ 23.4 µM) | 8 (≈ 29.9 µM) | > 50 | – | > 50 | 12.5 (≈ 46.8 µM)
CCCS(=O)(=O)N1N=Cc2sc(C)cc2B1O | 1 (≈ 3.67 µM) | 0.78 (≈ 2.87 µM) | 0.39 (≈ 1.43 µM) | 1 (≈ 3.67 µM) | 1.56 (≈ 5.73 µM) | 4.5 | 3.12 (≈ 11.5 µM) | 0.78 (≈ 2.87 µM)
CC1=NN(S(=O)(=O)c2ccc(C)cc2)B(O)c2ccccc21 | – | – | – | – | > 50 | ~100 | – | > 50
O=S(=O)(c1ccccc1Cl)N1N=Cc2sc(Br)cc2B1O | 1 (≈ 2.47 µM) | 0.78 (≈ 1.92 µM) | 1.56 (≈ 3.85 µM) | 0.5 (≈ 1.23 µM) | 25 (≈ 61.7 µM) | 39 | 25 (≈ 61.7 µM) | 3.12 (≈ 7.69 µM)
Cc1ccc(S(=O)(=O)N2N=Cc3c(ccn3C)B2O)cc1 | – | – | – | – | > 50 | > 300 | – | > 50
O=[N+]([O-])c1ccc(S(=O)(=O)N2N=Cc3cc(Br)ccc3B2O)cc1 | 8 (≈ 19.5 µM) | 3.12 (≈ 7.61 µM) | 0.78 (≈ 1.9 µM) | 1 (≈ 2.44 µM) | 6.25 (≈ 15.2 µM) | ~25 | > 50 | 3.12 (≈ 7.61 µM)
Cc1ccc(S(=O)(=O)N2N=Cc3cc(Cl)c(Cl)cc3B2O)cc1 | – | – | – | – | > 50 | > 100 | – | > 50
Cc1ccc(S(=O)(=O)N2N=C(c3ccccc3)c3ccccc3B2O)cc1 | – | – | – | – | > 50 | > 300 | – | > 50

SMILES | MIC (Neisseria gonorrhoeae [1]) [µg/mL] | MIC (Proteus mirabilis) [µg/mL] | MIC (Klebsiella pneumoniae) [µg/mL] | MIC (Neisseria gonorrhoeae [2]) [µg/mL] | MIC (Escherichia coli [3]) [µg/mL] | ED50 (Escherichia coli [4]) [mg/kg] | MIC (Klebsiella aerogenes) [µg/mL] | MIC (Salmonella typhimurium) [µg/mL]
Cc1ccc(S(=O)(=O)N2N=Cc3ccc(C(=O)O)cc3B2O)cc1 | – | – | – | – | > 50 | – | – | > 50
Cc1ccc(S(=O)(=O)N2N=Cc3c(Cl)cc(Cl)cc3B2O)cc1 | – | – | – | – | > 50 | > 100 | – | > 50
Cc1ccc(S(=O)(=O)N2N=Cc3c(C)ccc(C)c3B2O)cc1 | – | > 50 | > 50 | – | > 50 | > 600 | > 50 | > 50
O=S(=O)(c1cc(Cl)c(Cl)cc1Cl)N1N=Cc2c(F)cccc2B1O | – | 25 (≈ 61.4 µM) | > 50 | – | > 50 | > 300 | > 50 | > 50
CCc1cc2c(s1)B(O)N(S(=O)(=O)c1ccc(C)cc1)N=C2 | 0.5 (≈ 1.5 µM) | 1.25 (≈ 3.74 µM) | 1.25 (≈ 3.74 µM) | 0.25 (≈ 0.748 µM) | 6.25 (≈ 18.7 µM) | 9 | 25 (≈ 74.8 µM) | 1.56 (≈ 4.67 µM)
Cc1ccc(S(=O)(=O)N2N=Cc3c(ccn3Cc3ccccc3)B2O)cc1 | – | 50 (≈ 132 µM) | 50 (≈ 132 µM) | – | > 50 | > 600 | > 50 | > 50
Cc1ccc(S(=O)(=O)N2N=Cc3c(C)cccc3B2O)cc1 | 8 (≈ 25.5 µM) | 5 (≈ 15.9 µM) | 10 (≈ 31.8 µM) | 2 (≈ 6.37 µM) | > 50 | > 100 | > 50 | 50 (≈ 159 µM)
CC(=O)Nc1ccc(S(=O)(=O)N2N=Cc3cc(C)ccc3B2O)c(Cl)c1 | 1 (≈ 2.55 µM) | 1.25 (≈ 3.19 µM) | 1.25 (≈ 3.19 µM) | 0.5 (≈ 1.28 µM) | 25 (≈ 63.8 µM) | 16 | 25 (≈ 63.8 µM) | 6.25 (≈ 16 µM)
Cc1ccc(S(=O)(=O)N2N=Cc3c(F)cccc3B2O)cc1 | 8 (≈ 25.1 µM) | 3.12 (≈ 9.81 µM) | 25 (≈ 78.6 µM) | 2 (≈ 6.29 µM) | > 50 | 5 | > 50 | 25 (≈ 78.6 µM)
Cc1ccc(S(=O)(=O)N2N=Cc3c(Br)cccc3B2O)cc1 | – | – | – | – | > 50 | > 100 | – | > 50
Cc1ccc(S(=O)(=O)N2N=Cc3cc(N)ccc3B2O)cc1 | – | 50 (≈ 159 µM) | 50 (≈ 159 µM) | – | > 50 | > 300 | > 50 | > 50
Cc1ccc(S(=O)(=O)N2N=Cc3ccc(N(C)C)cc3B2O)cc1 | – | – | – | – | > 50 | 100 | – | > 50
Cc1ccc(S(=O)(=O)N2N=Cc3c(Cl)cccc3B2O)cc1 | – | – | – | – | > 50 | ~100 | – | > 50
Cc1ccc(S(=O)(=O)N2N=Cc3scc(Br)c3B2O)cc1 | – | 50 (≈ 130 µM) | > 50 | – | > 50 | > 300 | > 50 | > 50
Cc1ccc(S(=O)(=O)N2N=Cc3cc(N(C)C)ccc3B2O)cc1 | – | – | – | – | > 50 | > 300 | – | > 50
CC(=O)Nc1ccc2c(c1)B(O)N(S(=O)(=O)c1ccc(C)cc1)N=C2 | – | – | – | – | > 50 | > 300 | – | > 50
Cc1cc2c(s1)B(O)N(S(=O)(=O)CC(C)C)N=C2 | 1 (≈ 3.49 µM) | 1.56 (≈ 5.45 µM) | 0.78 (≈ 2.73 µM) | 1 (≈ 3.49 µM) | 6.25 (≈ 21.8 µM) | 5 | 6.25 (≈ 21.8 µM) | 1.56 (≈ 5.45 µM)
Cc1ccc(S(=O)(=O)N2N=Cc3cc4c(cc3B2O)-c2ccccc2C4)cc1 | 8 (≈ 20.6 µM) | 50 (≈ 129 µM) | > 50 | 2 (≈ 5.15 µM) | > 50 | > 600 | > 50 | > 50
